Measurements as given in ChEMBL document CHEMBL4184148 (Bioorg Med Chem Lett, 2017).
pIC50: −log10 of the molar value.

Columns and labels:
[1] = molecular target: Protein kinase C delta type (Homo sapiens) (UniProt Q05655); assay: Binding affinity to wild-type human partial length PRKCD (Q328 to D676 residues) expressed in Escherichia coli BL21 at 1 uM by Kinomescan method relative to control
[2] = molecular target: Serine/threonine-protein kinase ICK (Homo sapiens) (UniProt Q9UPZ9); assay: Binding affinity to wild-type human partial length ICK (M1 to P314 residues) expressed in HEK293 cells at 1 uM by Kinomescan method relative to control; assay type: cell-based
[3] = molecular target: Mitogen-activated protein kinase kinase kinase 19 (Homo sapiens) (UniProt Q56UN5); assay: Binding affinity to wild-type human partial length YSK4 (T1019 to H1328 residues) expressed in HEK293 cells at 1 uM by Kinomescan method relative to control; assay type: cell-based
[4] = molecular target: Mitogen-activated protein kinase kinase kinase kinase 3 (Homo sapiens) (UniProt Q8IVH8); assay: Binding affinity to wild-type human partial length MAP4K3 (M1 to D301 residues) expressed in Escherichia coli BL21 at 1 uM by Kinomescan method relative to control
[5] = molecular target: Serine/threonine-protein kinase Nek1 (Homo sapiens) (UniProt Q96PY6); assay: Binding affinity to wild-type human partial length NEK1 (M1 to K278 residues) expressed in Escherichia coli BL21 at 1 uM by Kinomescan method relative to control
[6] = molecular target: Serine/threonine-protein kinase TAO3 (Homo sapiens) (UniProt Q9H2K8); assay: Binding affinity to wild-type human partial length TAOK3 (M1 to T316 residues) expressed in HEK293 cells at 1 uM by Kinomescan method relative to control; assay type: cell-based
[7] = molecular target: Casein kinase II subunit alpha (Homo sapiens) (UniProt P68400); assay: Binding affinity to wild-type human full length CSNK2A1 (M1 to Q391 residues) expressed in HEK293 cells at 1 uM by Kinomescan method relative to control; assay type: cell-based
In short: (§1)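 Run as one kinome-wide competition binding panel with each compound at a single fixed concentration. Results were plotted as a kinome-wide selectivity map.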

[8] = molecular target: Cyclin-dependent kinase-like 1 (Homo sapiens) (UniProt Q00532); assay: Binding affinity to wild-type human full length CDKL1 (M1 to I358 residues) expressed in HEK293 cells at 1 uM by Kinomescan method relative to control; assay type: cell-based; in short: as §1
[9] = molecular target: Cyclin-dependent kinase-like 5 (Homo sapiens) (UniProt O76039); assay: Binding affinity to wild-type human partial length CDKL5 (M1 to S337 residues) expressed in HEK293 cells at 1 uM by Kinomescan method relative to control; assay type: cell-based
[10] = molecular target: 5'-AMP-activated protein kinase catalytic subunit alpha-2 (Homo sapiens) (UniProt P54646); assay: Binding affinity to wild-type human partial length AMPK alpha2 (M1 to E306 residues) expressed in Escherichia coli BL21 at 1 uM by Kinomescan method relative to control
Chain of 5'-AMP-activated protein kinase catalytic subunit alpha-2 (Homo sapiens) (P54646 whole entry, looked up, the tested form may be a part): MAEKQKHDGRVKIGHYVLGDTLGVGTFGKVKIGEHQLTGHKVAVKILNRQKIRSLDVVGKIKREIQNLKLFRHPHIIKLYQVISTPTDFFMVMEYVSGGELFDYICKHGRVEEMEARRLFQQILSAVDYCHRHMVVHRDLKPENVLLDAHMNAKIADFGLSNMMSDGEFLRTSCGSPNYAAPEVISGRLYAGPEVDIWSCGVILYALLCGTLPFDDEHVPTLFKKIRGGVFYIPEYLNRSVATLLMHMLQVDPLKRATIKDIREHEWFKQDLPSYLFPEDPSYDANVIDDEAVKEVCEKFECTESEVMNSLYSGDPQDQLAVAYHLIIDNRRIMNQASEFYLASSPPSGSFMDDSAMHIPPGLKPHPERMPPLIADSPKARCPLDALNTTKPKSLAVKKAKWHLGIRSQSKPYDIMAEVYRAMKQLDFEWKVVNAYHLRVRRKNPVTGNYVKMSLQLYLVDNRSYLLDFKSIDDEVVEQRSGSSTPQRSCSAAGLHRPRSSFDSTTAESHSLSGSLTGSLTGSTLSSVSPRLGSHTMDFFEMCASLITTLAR
In short: (§2)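 Kinome-wide competition binding panel run by an outside provider, with each compound tested at a single concentration. Activity is read against the kinase panel.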

[11] = molecular target: SRSF protein kinase 1 (Homo sapiens) (UniProt Q96SB4); assay: Binding affinity to wild-type human full length SRPK1 (M1 to S655 residues) expressed in Escherichia coli BL21 at 1 uM by Kinomescan method relative to control; in short: as §2
[12] = molecular target: Ephrin type-A receptor 3 (Homo sapiens) (UniProt P29320); assay: Binding affinity to wild-type human partial length EPHA3 (D604 to K889 residues) expressed in Escherichia coli BL21 at 1 uM by Kinomescan method relative to control
[13] = molecular target: Serine/threonine-protein kinase WNK4 (Homo sapiens) (UniProt Q96J92); assay: Binding affinity to wild-type human partial length WNK4 (A31 to D461 residues) expressed in HEK293 cells at 1 uM by Kinomescan method relative to control; assay type: cell-based
[14] = molecular target: Mitogen-activated protein kinase kinase kinase kinase 4 (Homo sapiens) (UniProt O95819); assay: Binding affinity to wild-type human partial length MAP4K4 (M1 to R310 residues) expressed in Escherichia coli BL21 at 1 uM by Kinomescan method relative to control
[15] = molecular target: Serine/threonine-protein kinase LATS2 (Homo sapiens) (UniProt Q9NRM7); assay: Binding affinity to wild-type human partial length LATS2 (Q641 to V1088 residues) expressed in HEK293 cells at 1 uM by Kinomescan method relative to control; assay type: cell-based
[16] = molecular target: Serine/threonine-protein kinase MRCK beta (Homo sapiens) (UniProt Q9Y5S2); assay: Binding affinity to wild-type human partial length MRCKB (L56 to S417 residues) expressed in Escherichia coli BL21 at 1 uM by Kinomescan method relative to control
Chain of Serine/threonine-protein kinase MRCK beta (Homo sapiens) (Q9Y5S2 whole entry, the tested form may be a part): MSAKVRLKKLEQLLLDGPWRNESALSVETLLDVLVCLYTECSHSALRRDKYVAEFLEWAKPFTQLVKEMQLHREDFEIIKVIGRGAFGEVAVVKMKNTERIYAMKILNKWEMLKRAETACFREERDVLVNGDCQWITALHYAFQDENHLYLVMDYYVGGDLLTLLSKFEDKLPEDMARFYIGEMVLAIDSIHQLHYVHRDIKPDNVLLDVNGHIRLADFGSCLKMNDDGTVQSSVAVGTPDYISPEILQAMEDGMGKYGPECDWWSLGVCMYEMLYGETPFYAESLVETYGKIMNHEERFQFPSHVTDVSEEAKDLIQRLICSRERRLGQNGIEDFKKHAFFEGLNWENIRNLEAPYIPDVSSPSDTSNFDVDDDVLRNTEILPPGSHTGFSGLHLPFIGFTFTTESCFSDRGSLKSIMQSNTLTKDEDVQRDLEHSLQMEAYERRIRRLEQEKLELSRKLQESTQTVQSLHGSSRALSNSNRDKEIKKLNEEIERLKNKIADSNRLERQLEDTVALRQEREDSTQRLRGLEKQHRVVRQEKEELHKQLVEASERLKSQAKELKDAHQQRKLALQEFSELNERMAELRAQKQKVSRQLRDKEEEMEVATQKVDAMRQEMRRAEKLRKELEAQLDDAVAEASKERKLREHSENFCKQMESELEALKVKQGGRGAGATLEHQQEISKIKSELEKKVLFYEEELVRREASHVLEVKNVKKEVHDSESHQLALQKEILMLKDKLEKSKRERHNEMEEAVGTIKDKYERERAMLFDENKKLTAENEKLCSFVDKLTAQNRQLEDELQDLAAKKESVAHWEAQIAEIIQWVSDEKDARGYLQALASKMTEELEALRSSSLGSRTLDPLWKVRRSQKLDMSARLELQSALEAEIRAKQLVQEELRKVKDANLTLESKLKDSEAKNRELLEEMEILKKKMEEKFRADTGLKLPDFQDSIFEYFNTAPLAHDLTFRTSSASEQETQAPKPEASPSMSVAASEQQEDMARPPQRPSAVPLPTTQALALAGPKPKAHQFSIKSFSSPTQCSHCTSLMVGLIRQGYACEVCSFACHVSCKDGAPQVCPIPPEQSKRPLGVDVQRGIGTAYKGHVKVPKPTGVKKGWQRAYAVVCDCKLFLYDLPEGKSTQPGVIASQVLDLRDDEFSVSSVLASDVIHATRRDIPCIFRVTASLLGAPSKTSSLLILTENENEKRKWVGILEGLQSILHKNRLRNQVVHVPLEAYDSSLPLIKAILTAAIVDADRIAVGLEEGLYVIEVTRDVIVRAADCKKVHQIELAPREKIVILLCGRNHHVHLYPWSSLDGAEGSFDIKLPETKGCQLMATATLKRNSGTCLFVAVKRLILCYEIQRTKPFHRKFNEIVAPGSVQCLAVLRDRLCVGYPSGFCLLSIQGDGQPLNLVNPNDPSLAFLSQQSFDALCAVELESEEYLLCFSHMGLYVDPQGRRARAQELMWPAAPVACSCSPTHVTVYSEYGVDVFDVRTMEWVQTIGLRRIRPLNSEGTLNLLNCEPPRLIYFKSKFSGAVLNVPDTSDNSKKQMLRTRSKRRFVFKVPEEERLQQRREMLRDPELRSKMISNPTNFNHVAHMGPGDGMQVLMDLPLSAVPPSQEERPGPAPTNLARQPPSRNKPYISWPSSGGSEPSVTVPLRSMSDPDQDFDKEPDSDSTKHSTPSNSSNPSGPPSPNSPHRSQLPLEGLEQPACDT

[17] = molecular target: Serine/threonine-protein kinase VRK2 (Homo sapiens) (UniProt Q86Y07); assay: Binding affinity to wild-type human partial length VRK2 (M1 to T336 residues) expressed in HEK293 cells at 1 uM by Kinomescan method relative to control; assay type: cell-based
Chain of Serine/threonine-protein kinase VRK2 (Homo sapiens) (Q86Y07 whole entry, the tested form may be a part): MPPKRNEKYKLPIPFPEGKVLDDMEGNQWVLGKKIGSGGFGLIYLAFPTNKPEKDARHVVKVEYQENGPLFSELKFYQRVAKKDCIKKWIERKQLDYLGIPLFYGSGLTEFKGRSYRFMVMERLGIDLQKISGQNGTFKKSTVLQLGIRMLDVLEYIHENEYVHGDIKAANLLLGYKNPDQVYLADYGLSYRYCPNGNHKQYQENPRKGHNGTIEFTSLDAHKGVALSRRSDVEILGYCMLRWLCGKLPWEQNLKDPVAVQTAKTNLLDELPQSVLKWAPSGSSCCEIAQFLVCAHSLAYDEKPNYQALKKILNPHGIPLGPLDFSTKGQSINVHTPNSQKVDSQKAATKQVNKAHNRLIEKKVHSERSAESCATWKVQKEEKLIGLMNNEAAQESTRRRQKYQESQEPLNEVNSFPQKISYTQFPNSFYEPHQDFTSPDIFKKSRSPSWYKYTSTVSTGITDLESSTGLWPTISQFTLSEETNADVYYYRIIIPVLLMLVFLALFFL

[18] = molecular target: T1, Aurora kinase C (Homo sapiens, UniProt Q9UQB9); assay: Inhibition of recombinant full length GST-tagged human Aurora C expressed in baculovirus expression system by Z'LYTE assay
T1 sequence (Q9UQB9 whole entry): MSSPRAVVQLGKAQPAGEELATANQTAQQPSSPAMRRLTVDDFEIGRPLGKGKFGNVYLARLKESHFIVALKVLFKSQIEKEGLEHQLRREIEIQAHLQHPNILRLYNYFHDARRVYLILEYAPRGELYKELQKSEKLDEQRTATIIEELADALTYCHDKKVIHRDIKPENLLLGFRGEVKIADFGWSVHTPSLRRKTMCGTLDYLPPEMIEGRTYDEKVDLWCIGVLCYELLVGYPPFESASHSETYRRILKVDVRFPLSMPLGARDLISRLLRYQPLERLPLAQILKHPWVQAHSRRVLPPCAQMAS
In short: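 Biochemical IC50 from a Z'LYTE kinase assay, with ATP at the Km for each kinase. Values are reported with standard error.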

[19] = molecular target: Dual specificity protein kinase CLK1 (Homo sapiens) (UniProt P49759); assay: Binding affinity to wild-type human full length CLK1 (M1 to I484 residues) expressed in Escherichia coli BL21 at 1 uM by Kinomescan method relative to control; in short: as §1
Chain of Dual specificity protein kinase CLK1 (Homo sapiens) (P49759 whole entry, looked up, the tested form may be a part): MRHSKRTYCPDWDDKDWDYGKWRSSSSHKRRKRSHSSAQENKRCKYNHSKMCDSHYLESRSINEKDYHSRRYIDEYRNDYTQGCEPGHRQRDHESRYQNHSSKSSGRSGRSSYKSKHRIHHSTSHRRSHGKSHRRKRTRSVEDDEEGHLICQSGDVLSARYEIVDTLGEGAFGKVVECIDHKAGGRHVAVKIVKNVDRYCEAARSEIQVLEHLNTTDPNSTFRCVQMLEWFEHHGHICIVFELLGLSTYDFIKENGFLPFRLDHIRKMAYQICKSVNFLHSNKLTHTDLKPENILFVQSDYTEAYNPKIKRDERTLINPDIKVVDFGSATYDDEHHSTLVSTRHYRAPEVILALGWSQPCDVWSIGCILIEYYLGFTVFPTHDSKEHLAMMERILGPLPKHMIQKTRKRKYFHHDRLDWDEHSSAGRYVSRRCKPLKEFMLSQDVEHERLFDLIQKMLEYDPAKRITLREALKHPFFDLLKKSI

[20] = molecular target: Activated CDC42 kinase 1 (Homo sapiens) (UniProt Q07912); assay: Binding affinity to wild-type human partial length TNK2 (S159 to D474 residues) expressed in Escherichia coli BL21 at 1 uM by Kinomescan method relative to control
[21] = molecular target: BMP-2-inducible protein kinase (Homo sapiens) (UniProt Q9NSY1); assay: Binding affinity to wild-type human partial length BIKE (S34 to N329 residues) expressed in Escherichia coli BL21 at 1 uM by Kinomescan method relative to control
Chain of BMP-2-inducible protein kinase (Homo sapiens) (Q9NSY1 whole entry, looked up, the tested form may be a part): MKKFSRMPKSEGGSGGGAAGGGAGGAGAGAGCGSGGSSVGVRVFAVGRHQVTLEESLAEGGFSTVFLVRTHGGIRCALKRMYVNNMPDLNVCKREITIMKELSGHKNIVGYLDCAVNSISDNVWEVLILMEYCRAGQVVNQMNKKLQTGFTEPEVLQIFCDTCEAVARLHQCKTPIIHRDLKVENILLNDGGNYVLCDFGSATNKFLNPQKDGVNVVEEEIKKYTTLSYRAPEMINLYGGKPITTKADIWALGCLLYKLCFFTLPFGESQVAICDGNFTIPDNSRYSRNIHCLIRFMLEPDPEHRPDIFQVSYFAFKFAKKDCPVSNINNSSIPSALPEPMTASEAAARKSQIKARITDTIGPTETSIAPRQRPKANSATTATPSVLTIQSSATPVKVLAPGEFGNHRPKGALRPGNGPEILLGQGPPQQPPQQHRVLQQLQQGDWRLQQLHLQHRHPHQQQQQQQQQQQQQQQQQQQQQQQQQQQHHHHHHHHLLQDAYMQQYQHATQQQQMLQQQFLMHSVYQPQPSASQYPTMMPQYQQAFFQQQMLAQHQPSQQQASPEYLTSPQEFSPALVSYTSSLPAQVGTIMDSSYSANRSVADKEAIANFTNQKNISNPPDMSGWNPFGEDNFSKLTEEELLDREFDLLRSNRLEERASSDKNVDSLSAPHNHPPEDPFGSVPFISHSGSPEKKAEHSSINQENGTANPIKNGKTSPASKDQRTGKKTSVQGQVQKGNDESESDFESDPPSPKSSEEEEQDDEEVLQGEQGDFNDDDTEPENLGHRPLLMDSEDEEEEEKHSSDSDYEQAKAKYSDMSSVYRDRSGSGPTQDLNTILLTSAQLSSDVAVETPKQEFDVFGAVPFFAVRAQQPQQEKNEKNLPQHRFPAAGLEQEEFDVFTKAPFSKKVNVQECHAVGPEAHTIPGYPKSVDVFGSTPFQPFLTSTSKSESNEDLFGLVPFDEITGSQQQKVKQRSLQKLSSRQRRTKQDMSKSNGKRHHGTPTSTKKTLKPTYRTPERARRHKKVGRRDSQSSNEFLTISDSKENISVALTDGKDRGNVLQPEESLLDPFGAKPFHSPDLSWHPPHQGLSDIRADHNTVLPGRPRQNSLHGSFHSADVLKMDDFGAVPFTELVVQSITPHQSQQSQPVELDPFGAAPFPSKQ

[22] = molecular target: Mitogen-activated protein kinase kinase kinase 1 (Homo sapiens) (UniProt Q13233); assay: Binding affinity to wild-type human partial length MAP3K1 (L1202 to W1512 residues) expressed in HEK293 cells at 1 uM by Kinomescan method relative to control; assay type: cell-based
[23] = molecular target: Tyrosine-protein kinase Fer (Homo sapiens) (UniProt P16591); assay: Binding affinity to wild-type human partial length FER (S542 to T822 residues) expressed in Escherichia coli BL21 at 1 uM by Kinomescan method relative to control

Chain of Protein kinase C delta type (Homo sapiens) (Q05655 whole entry, looked up, the tested form may be a part): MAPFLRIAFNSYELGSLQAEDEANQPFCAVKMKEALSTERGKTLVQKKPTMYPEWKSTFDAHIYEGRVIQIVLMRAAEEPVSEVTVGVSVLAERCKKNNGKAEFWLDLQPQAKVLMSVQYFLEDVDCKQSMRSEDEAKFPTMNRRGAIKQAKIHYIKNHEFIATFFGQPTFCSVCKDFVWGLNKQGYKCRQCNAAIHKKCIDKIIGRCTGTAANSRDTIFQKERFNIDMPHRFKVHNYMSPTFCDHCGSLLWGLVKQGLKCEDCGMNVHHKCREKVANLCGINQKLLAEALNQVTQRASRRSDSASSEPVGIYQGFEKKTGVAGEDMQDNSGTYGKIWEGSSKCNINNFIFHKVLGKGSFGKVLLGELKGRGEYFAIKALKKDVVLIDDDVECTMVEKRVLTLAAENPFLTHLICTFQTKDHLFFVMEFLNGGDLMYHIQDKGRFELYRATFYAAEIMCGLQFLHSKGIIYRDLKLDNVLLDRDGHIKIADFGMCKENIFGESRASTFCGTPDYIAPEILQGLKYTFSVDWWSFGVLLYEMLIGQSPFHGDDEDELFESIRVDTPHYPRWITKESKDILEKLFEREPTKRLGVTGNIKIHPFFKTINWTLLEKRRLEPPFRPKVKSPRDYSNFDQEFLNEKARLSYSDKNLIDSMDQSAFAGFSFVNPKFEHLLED

Structure (SMILES) | Activity [1] | Activity [2] | Activity [3] | Activity [4] | Activity [5] | Activity [6] | Activity [7] | Activity [8] | Activity [9] | Activity [10] | Activity [11] | Activity [12] | Activity [13] | Activity [14] | Activity [15] | Activity [16] | Activity [17] | pIC50 [18] | Activity [19] | Activity [20] | other results
CCC(=O)Nc1ccc(C(=O)Nc2ccc(Nc3ncc4c(n3)N(C)c3ccc(C)cc3C(=O)N4C)cc2)cc1 | 84% | 97% | 77% | 79% | 100% | 92% | 47% | 88% | 89% | 100% | 86% | 99% | 85% | 95% | 92% | 98% | 61% | 7.28 | 98% | 86% | Activity [21]: 93%; Activity [22]: 76%; Activity [23]: 85%
C=CC(=O)Nc1ccc(C(=O)Nc2ccc(Nc3ncc4c(n3)N(C)c3ccc(C)cc3C(=O)N4C)cc2)cc1 | 97% | 86% | 72% | 97% | 94% | 95% | 95% | 92% | 98% | 88% | 89% | 100% | 99% | 98% | 100% | 96% | 100% | 7.20 | 100% | 96% | Activity [21]: 85%; Activity [22]: 83%; Activity [23]: 78%
